# Test results from the M2OR odorant receptor database.
# Assays:
# Conditions in all cases: stereoisomer not certain
# UniProt Q8VF24 = molecular target: T1, UniProt Q8VF24
# T1 sequence (whole entry): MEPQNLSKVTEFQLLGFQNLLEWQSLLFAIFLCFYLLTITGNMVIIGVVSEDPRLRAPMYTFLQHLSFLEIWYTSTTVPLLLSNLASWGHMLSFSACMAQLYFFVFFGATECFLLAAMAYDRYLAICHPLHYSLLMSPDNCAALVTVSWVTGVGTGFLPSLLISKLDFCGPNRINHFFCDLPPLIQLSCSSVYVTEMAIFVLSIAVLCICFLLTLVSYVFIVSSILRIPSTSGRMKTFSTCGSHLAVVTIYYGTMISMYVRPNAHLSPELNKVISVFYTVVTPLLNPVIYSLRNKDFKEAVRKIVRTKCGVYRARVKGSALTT
# Summary of the method: (§1)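 Transient luciferase assays in mammalian cell lines were common, though methods varied by source. The values come from published papers and their supplementary material, with extra details from the original authors when needed. Responsive refers to a measured signal the original authors judged statistically different from baseline, and non-responsive (inactive) to the remainder.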
# UniProt Q8VF43 = molecular target: T2, UniProt Q8VF43
# T2 sequence (whole entry): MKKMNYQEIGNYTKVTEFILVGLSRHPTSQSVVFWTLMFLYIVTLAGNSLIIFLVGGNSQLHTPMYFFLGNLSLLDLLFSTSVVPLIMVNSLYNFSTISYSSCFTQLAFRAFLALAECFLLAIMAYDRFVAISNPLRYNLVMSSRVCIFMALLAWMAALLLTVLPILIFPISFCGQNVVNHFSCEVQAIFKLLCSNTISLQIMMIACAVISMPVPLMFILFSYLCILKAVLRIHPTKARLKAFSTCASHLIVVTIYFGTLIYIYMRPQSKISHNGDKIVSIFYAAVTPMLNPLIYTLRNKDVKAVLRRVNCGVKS
# Summary of the method: as §1
# UniProt Q8VF44 = molecular target: T3, UniProt Q8VF44
# T3 sequence (whole entry): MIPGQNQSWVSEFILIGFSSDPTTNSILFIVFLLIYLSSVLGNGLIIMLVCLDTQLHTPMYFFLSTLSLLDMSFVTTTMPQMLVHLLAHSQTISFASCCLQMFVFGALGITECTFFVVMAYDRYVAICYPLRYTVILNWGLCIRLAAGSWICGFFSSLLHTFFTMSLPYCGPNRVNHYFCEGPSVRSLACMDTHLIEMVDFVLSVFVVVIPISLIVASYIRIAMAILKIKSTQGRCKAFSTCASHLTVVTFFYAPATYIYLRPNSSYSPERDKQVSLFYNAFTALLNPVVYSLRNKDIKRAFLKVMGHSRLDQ
# Summary of the method: as §1
# UniProt Q8VF52 = molecular target: T4, UniProt Q8VF52
# T4 sequence (whole entry): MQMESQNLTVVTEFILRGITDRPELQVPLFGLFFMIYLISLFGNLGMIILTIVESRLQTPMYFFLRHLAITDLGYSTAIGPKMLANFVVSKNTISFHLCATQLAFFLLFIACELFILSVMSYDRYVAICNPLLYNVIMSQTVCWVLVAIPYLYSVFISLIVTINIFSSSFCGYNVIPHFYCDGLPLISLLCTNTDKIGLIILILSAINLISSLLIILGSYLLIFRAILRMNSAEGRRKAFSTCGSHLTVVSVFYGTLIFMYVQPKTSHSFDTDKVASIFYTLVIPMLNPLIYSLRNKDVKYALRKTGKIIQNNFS
# Summary of the method: as §1
# UniProt Q8VFG6 = molecular target: T5, UniProt Q8VFG6
# T5 sequence (whole entry): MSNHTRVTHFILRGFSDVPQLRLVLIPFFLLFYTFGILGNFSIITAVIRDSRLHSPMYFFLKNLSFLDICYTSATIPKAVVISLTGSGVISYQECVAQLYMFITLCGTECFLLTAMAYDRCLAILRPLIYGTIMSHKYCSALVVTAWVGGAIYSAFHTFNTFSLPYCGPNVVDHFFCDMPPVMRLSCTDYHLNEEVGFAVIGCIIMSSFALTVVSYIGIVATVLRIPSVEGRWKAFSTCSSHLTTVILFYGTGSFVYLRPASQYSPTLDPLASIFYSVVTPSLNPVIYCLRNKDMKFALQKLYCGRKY
# Summary of the method: as §1
# UniProt Q8VFM8 = molecular target: T6, UniProt Q8VFM8
# T6 sequence (whole entry): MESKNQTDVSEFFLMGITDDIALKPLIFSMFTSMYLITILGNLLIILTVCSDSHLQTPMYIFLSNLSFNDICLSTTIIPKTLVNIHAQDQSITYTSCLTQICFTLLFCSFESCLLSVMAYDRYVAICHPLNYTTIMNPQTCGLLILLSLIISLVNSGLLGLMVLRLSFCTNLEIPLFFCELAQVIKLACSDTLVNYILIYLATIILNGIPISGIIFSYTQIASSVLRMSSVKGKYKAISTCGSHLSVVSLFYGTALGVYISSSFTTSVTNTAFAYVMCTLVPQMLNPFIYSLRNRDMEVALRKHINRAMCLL
# Summary of the method: as §1
# UniProt Q8VFP5 = molecular target: T7, UniProt Q8VFP5
# T7 sequence (whole entry): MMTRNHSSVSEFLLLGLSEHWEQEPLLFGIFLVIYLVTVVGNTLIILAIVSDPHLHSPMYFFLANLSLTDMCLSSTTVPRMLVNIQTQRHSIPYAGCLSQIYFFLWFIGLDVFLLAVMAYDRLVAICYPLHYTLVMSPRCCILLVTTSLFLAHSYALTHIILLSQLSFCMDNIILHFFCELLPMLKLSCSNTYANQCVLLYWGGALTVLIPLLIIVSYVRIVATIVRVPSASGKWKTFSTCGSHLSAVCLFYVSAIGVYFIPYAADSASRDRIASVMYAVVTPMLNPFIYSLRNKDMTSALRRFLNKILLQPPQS
# Summary of the method: as §1
# UniProt Q8VFZ6 = molecular target: T8, UniProt Q8VFZ6
# T8 sequence (whole entry): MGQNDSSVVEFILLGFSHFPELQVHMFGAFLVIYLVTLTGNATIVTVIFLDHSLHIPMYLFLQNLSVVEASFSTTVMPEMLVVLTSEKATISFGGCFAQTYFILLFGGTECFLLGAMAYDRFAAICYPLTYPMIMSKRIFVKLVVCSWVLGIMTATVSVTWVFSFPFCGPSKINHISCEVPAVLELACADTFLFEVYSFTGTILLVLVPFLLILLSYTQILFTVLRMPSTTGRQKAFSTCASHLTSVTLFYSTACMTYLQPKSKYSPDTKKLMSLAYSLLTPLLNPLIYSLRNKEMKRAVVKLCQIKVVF
# Summary of the method: as §1
# UniProt Q8VG01 = molecular target: T9, UniProt Q8VG01
# T9 sequence (whole entry): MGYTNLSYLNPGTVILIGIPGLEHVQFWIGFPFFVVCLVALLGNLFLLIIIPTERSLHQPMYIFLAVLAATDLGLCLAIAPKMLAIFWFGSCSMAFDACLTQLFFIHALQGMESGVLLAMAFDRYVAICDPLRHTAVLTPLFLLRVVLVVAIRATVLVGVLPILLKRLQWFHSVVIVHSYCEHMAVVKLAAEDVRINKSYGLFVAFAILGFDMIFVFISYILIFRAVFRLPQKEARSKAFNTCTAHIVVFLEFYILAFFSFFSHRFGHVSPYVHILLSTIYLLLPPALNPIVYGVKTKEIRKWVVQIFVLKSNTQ
# Summary of the method: as §1
# UniProt Q8VG22 = molecular target: T10, UniProt Q8VG22
# T10 sequence (whole entry): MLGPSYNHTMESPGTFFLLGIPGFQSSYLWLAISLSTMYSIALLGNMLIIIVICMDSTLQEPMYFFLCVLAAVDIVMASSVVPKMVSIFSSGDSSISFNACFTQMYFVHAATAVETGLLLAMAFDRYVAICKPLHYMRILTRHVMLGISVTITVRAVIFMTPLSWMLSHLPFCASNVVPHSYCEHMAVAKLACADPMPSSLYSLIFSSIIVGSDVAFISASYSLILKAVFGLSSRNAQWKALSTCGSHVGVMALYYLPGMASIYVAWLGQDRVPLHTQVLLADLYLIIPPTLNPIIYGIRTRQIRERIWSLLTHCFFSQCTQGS
# Summary of the method: as §1
# UniProt Q8VF06 = molecular target: UniProt Q8VF06
# Summary of the method: as §1
# UniProt Q8VG26 = molecular target: UniProt Q8VG26
# Summary of the method: as §1
# 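Also: active if original authors judged signal statistically different from baseline.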
# Chain of UniProt Q8VF06 (Q8VF06 as listed by the source): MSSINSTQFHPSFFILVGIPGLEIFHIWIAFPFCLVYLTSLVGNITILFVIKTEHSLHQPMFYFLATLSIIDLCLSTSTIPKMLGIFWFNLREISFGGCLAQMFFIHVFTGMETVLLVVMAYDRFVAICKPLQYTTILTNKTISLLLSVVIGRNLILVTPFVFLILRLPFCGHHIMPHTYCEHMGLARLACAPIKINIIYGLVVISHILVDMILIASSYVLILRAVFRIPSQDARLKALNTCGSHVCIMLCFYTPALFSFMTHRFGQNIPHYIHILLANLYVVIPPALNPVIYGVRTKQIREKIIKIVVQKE
# Chain of UniProt Q8VG26 (Q8VG26 as listed by the source): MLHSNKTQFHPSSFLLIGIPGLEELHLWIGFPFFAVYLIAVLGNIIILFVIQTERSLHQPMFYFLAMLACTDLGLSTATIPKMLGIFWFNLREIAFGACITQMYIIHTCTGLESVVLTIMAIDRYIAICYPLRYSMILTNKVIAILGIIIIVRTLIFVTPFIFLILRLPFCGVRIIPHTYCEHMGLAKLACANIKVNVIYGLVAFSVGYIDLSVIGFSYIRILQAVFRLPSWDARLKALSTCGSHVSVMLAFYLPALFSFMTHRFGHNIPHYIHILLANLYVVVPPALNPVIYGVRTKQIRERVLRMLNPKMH
Compound,odorant receptor agonist call (UniProt Q8VF24),odorant receptor agonist call (UniProt Q8VF43),odorant receptor agonist call (UniProt Q8VF44),odorant receptor agonist call (UniProt Q8VF52),odorant receptor agonist call (UniProt Q8VFG6),odorant receptor agonist call (UniProt Q8VFM8),odorant receptor agonist call (UniProt Q8VFP5),odorant receptor agonist call (UniProt Q8VFZ6),odorant receptor agonist call (UniProt Q8VG01),odorant receptor agonist call (UniProt Q8VG22),odorant receptor agonist call (UniProt Q8VF06),odorant receptor agonist call (UniProt Q8VG26)
CCCCCOC(=O)CCCCC,inactive,inactive,inactive,inactive,inactive,inactive,inactive,inactive,inactive,inactive,–,–
CCCCCCCCCO,inactive,inactive,inactive,inactive,inactive,inactive,inactive,inactive,inactive,inactive,inactive,inactive
CCCCCCCO,inactive,inactive,inactive,inactive,inactive,inactive,inactive,inactive,inactive,active,inactive,inactive
CCCC(C)=O,inactive,–,inactive,inactive,inactive,–,–,inactive,inactive,inactive,inactive,inactive
COc1cc(C(=O)O)ccc1O,inactive,inactive,inactive,inactive,inactive,inactive,inactive,inactive,inactive,inactive,–,–
CCCCCCCCCCC(=O)O,–,–,–,–,–,–,–,–,–,–,inactive,–
CCCCCC1=C(C)CCC1=O,inactive,inactive,inactive,active,inactive,inactive,inactive,inactive,inactive,active,–,–
CCCCC(C)=O,inactive,inactive,inactive,inactive,inactive,inactive,inactive,inactive,inactive,inactive,–,–
CCCCCCCCS,inactive,inactive,inactive,inactive,inactive,inactive,inactive,inactive,inactive,inactive,–,–
CCOC(=O)C(C)C,inactive,inactive,inactive,inactive,inactive,inactive,inactive,inactive,inactive,inactive,–,–
CCCCCCCCCS,inactive,inactive,inactive,inactive,inactive,inactive,inactive,active,inactive,inactive,–,–
CCC(=O)O,inactive,inactive,inactive,inactive,inactive,inactive,inactive,inactive,inactive,inactive,–,–
CCCCCCO,inactive,inactive,inactive,inactive,inactive,inactive,inactive,inactive,inactive,active,inactive,inactive
O=C(O)CCCCCCCCCC(=O)O,–,–,–,–,–,–,–,–,–,–,inactive,–
CCCCOC(=O)CCC,–,–,–,–,–,–,–,–,–,–,inactive,inactive
CC(=O)OCc1ccccc1,inactive,inactive,inactive,inactive,inactive,inactive,inactive,inactive,inactive,active,–,–
CCCCCC(=O)CC,inactive,inactive,inactive,inactive,inactive,inactive,inactive,inactive,inactive,inactive,–,–
CC(C)=CCCC(C)CCO (stereo unspecified),inactive,inactive,inactive,inactive,inactive,inactive,inactive,inactive,inactive,inactive,–,–
CCCCC(=O)O,inactive,inactive,inactive,inactive,inactive,inactive,inactive,inactive,inactive,inactive,inactive,inactive
O=C([O-])CCCCCCCC(=O)[O-].[H+].[H+],–,inactive,–,inactive,–,inactive,inactive,–,inactive,–,inactive,inactive
CCCCCCCCCCCC(=O)O,–,–,–,–,–,–,–,–,–,–,inactive,–
O=C1Cc2ccccc2O1,inactive,inactive,active,inactive,inactive,inactive,inactive,inactive,inactive,active,–,–
CCCCC=O,–,inactive,–,inactive,–,inactive,inactive,–,inactive,–,inactive,inactive
